Only some compounds are listed: those with a hit (about 0.81% of all), similar ones and a draw of the others.
zVAD death inh: blocks zVAD induced death of L929 cells; viability rescue, % at 10 µM; L929 zVAD necroptosis rescue, ATP luminescence, 24 h; with zVAD 60 µM; 220,000 tested, 0.38% active;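 active = activation, scaled between plate controls, above about 75%, limit read from the data; inactive = activation under that limit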
TNAP inh noacc: inhibitors of human TNAP without phosphate acceptor | 200,000 tested, 0.26% active | purified TNAP, CDP-star luminescence, 30 min | P05186 | inhibition, % at 20 µM | AID 1012;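 active = tissue-nonspecific alkaline phosphatase inhibition above about 50% at 20 µM in the single-dose screen, limit read from the data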
Target sequence (P05186 whole entry, looked up): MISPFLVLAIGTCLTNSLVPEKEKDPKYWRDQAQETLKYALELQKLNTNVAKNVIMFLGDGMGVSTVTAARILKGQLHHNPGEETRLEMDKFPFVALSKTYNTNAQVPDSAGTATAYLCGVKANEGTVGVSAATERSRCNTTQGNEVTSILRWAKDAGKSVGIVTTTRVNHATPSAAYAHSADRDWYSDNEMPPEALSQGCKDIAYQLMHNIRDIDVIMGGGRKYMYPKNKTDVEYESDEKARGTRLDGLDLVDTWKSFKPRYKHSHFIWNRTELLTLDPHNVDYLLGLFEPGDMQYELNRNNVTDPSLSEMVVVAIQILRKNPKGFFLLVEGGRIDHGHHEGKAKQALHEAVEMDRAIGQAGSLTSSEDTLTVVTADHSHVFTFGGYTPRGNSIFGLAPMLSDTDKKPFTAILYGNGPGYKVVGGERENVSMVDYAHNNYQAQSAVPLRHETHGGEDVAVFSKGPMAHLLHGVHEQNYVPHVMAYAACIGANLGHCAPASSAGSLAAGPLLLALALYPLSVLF
sdo1 growth: compounds rescuing growth of sdo1-depleted yeast, bone marrow failure model; S. cerevisiae sdo1-depleted JHY4D growth rescue, OD600 30 h; active compounds read high; pdr5 snq2 efflux-pump mutant strain; z-score at 10 µM; 140,000 tested, 0.21% active; AID 817;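 active = z-score above 3 at both the 24 hr and the 30 hr optical density reads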
TNAP inh hiacc: TNAP (human) inhibition, high acceptor; inhibition, % at 20 µM; purified TNAP, CDP-star luminescence, 1 M DEA; P05186; AID 1135; 200,000 tested, 0.03% active;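 active = over 50% inhibition of tissue-nonspecific alkaline phosphatase at 20 µM in the single-dose screen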
TNAP act hiacc: increases human TNAP activity under high phosphate acceptor concentration; P05186; purified TNAP, CDP-star luminescence, 1 M DEA, 30 min; active compounds read high; 0 = EDTA background, 1 = DMSO-only activity; activation factor at 20 µM; 200,000 tested, under 10 active; AID 1136;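 active = activation factor at least 2 at 20 µM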
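Dosing: 20 µM single point. System: human TNAP. Amount: TNAP 1/800 final. Incubation: 30 min, room temperature. Read-out: TNAP activation factor scaled between EDTA and DMSO control wells. Signal: luminescence from CDP-star hydrolysis. Medium: 1 M DEA, pH 9.8, Mg2+, Zn2+. Control set: EDTA negative control, DMSO positive control.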
TNF death inh: TNF-alpha cell death inhibition in Jurkat FADD-/- cells; activation (protection from cell death), % at 10 µM; Jurkat FADD-/- TNF necroptosis rescue, ATP luminescence, 24 h; 0 = TNF only, 100 = no-TNF cells; 220,000 tested, 0.068% active;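 active = activation, meaning protection from cell death, of at least 50% relative to plate controls; inactive = activation below 50%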;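 also: necroptosis triggered by 40 ng/mL TNF-alpha added together with compound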
Large screens that a line does not name were inactive.

O=C(O)CCCn1cc(NC(=O)c2c(F)cccc2F)cn1	none (no result: sdo1 growth)
CCSc1nc2sc3c(c2c(=O)n1C1CCCCC1)CCN(C)C3	none (no result: zVAD death inh, sdo1 growth, TNF death inh)
CC(C)C(NC(=O)c1ccc(F)cc1)C(=O)Nc1cccnc1 (stereo unspecified)	none (no result: sdo1 growth)
O=[N+]([O-])c1cc(S(=O)(=O)N2CCCC2)ccc1N/N=C/c1ccccn1	none
COc1ccc(-c2[nH]ncc2CN2CCCN(c3ccccc3)CC2)c(F)c1	none (no result: sdo1 growth)
COc1cccc(C2Nc3ccccc3C(=O)N2O)c1O (stereo unspecified)	TNAP inh noacc 74
CC(/C=N/Nc1ccc2nncn2n1)=C\c1ccccc1	none (no result: TNAP inh noacc, sdo1 growth, TNAP inh hiacc, TNAP act hiacc)
O=C(O)c1cccc(CSc2n[nH]c(-c3ccc(Cl)cc3Cl)n2)c1	TNAP inh noacc 96 (no result: sdo1 growth)
Cc1ccc(-c2cc(C(F)F)n3ncc(C(=O)N4CCCCC4c4cccnc4)c3n2)cc1 (stereo unspecified)	none (no result: sdo1 growth)
COc1ccc(NC(=O)C(OC)c2ccccc2)cc1Cl (stereo unspecified)	TNF death inh 50
CC(C)CNC(=O)C1CCN(c2ccc(S(=O)(=O)N3CCOCC3)cc2[N+](=O)[O-])CC1	none (no result: TNAP inh noacc, sdo1 growth, TNAP inh hiacc, TNAP act hiacc)
CCN1CCN(C(=S)NC(C)c2ccccc2)CC1 (stereo unspecified)	none
CCOc1ccc(C(=O)NN2C(=O)C3C4C=CC(O4)C3C2=O)cc1 (stereo unspecified)	none
O=C(N/N=C/c1ccco1)c1cc(-c2cccs2)[nH]n1	TNAP inh noacc 87
CCOc1ccc(-c2cc(C(=O)OC)[nH]n2)cc1	TNAP inh noacc 85 (no result: sdo1 growth)
Cc1ccc2nc(-c3ccc(NC(=O)COC(=O)c4ccco4)cc3)sc2c1	none
COc1ccc(Cl)cc1NC(=O)C(OC)c1ccccc1 (stereo unspecified)	none (no result: sdo1 growth)
NCCCC[C@H]1CNC(=O)C(=O)N1CCc1cccc(F)c1	none (no result: TNAP inh noacc, sdo1 growth, TNAP inh hiacc, TNAP act hiacc)
CN1/C(=C\C=C2/SC(=S)NC2=O)C(C)(C)c2ccccc21	TNAP inh hiacc 51 (no result: sdo1 growth)
c1csc(Cc2nc3ccccc3[nH]2)c1	TNF death inh 65
Cc1cccc(C)c1NC(=O)CNCC(=O)N(C)C	none (no result: sdo1 growth)
COC(=O)c1cc(-c2cccs2)[nH]n1	TNAP inh noacc 96 (no result: sdo1 growth)
C=CCc1cc(Cl)ccc1OC(=O)Nc1cccc(Cl)c1	none (no result: TNAP inh noacc, sdo1 growth, TNAP inh hiacc, TNAP act hiacc)
Cc1[nH]nc2c1C(C1CC=CCC1)C(C#N)=C(N)O2 (stereo unspecified)	TNAP inh noacc 72
Cc1cc(C(=O)N/N=C/c2cccnc2)cs1	none
CCOC(=O)c1cc(-c2ccc(C)o2)n[nH]1	TNAP inh noacc 68
COc1ccc2cc3cc(C(=O)Nc4cc(OC)c(OC)c(OC)c4)oc3nc2c1	none
Cn1nc(-c2ccccc2)cc1NC(=O)c1cccs1	none (no result: TNAP inh noacc, sdo1 growth, TNAP inh hiacc, TNAP act hiacc)
O=c1cc(-c2cccc3ccccc23)[nH][nH]1	TNAP inh noacc 69
CCc1sc(C(=O)Nc2ccccc2N2CCOCC2)cc1C	none (no result: sdo1 growth)
CC(=O)C1=C(O)CCCC1=NCc1nc2ccccc2[nH]1	none (no result: sdo1 growth)
O=C(N/N=C/c1ccco1)c1cc(-c2ccc(Br)s2)[nH]n1	none (no result: TNAP inh noacc, sdo1 growth, TNAP inh hiacc, TNAP act hiacc)
COc1ccc(CCNC(=O)COC(=O)c2ccc(N3CCCC3=O)cc2)cc1	none (no result: sdo1 growth)
CCOc1cccc(-c2cc(C(=O)NN)[nH]n2)c1	none (no result: sdo1 growth)
COC(C(=O)Nc1ccc(F)cc1)c1ccccc1 (stereo unspecified)	TNF death inh 98 (no result: zVAD death inh)
FC(F)(F)c1cc(-c2cccs2)n[nH]1	TNAP inh noacc 71
CCN(CC)CCN1C(=O)c2oc3ccc(F)cc3c(=O)c2C1c1ccncc1 (stereo unspecified)	none (no result: TNAP inh noacc, sdo1 growth, TNAP inh hiacc, TNAP act hiacc)
COC(C(=O)Nc1ccc(S(=O)(=O)N2CCCCC2)cc1)c1ccccc1 (stereo unspecified)	TNF death inh 60
Cc1cc(SCC(=O)c2ccc(O)c(O)c2)nc2ccccc12	TNAP inh noacc 72 (no result: sdo1 growth)
O=C(CSc1n[nH]c(-c2ccccc2)n1)NC(=O)NCc1ccco1	TNAP inh noacc 63
C/C(=N\NC(=O)c1cc(C(C)C)[nH]n1)c1ccco1	none
CCCCOCCCNC(=O)c1ccc(OCC)cc1	none
CC(C)c1cc(C(=O)N/N=C/c2ccco2)n[nH]1	TNAP inh noacc 61
Nc1c(Cl)ncnc1N/N=C/c1ccc2ccccc2n1	TNAP inh hiacc 54
COc1ccc(-c2[nH]ncc2CN2CCCC2c2nonc2C)c(F)c1 (stereo unspecified)	TNAP inh noacc 51 (no result: sdo1 growth)
O=C(CCN1CCC(c2cccs2)=N1)c1cccs1	none (no result: TNAP inh noacc, sdo1 growth, TNAP inh hiacc, TNAP act hiacc)
O=C(N/N=C/c1ccco1)c1cc(-c2ccc(Cl)s2)[nH]n1	TNAP inh noacc 54 (no result: sdo1 growth)
COC(=O)c1cc(-c2ccc(C)cc2)n[nH]1	TNAP inh noacc 90 (no result: sdo1 growth)
CC(C)CCNC(=O)C(C)N(C(=O)c1snc(C(N)=O)c1N)c1cnc2ccccc2c1 (stereo unspecified)	TNAP inh noacc 62 (no result: sdo1 growth)
Cc1ccc(S(=O)(=O)CCSC(=N)N)cc1	none (no result: sdo1 growth)
O=C(O)c1ccc(/C=N/Nc2ccc(S(=O)(=O)N3CCCC3)cc2[N+](=O)[O-])cc1	none (no result: TNAP inh noacc, sdo1 growth, TNAP inh hiacc, TNAP act hiacc)
CCCN(CC1CC1)S(=O)(=O)c1ccc(-n2cnnn2)c(OC)c1	none
COc1ccc(-c2[nH]ncc2CN2CCN(Cc3cccs3)CC2)c(F)c1	TNAP inh noacc 63 (no result: sdo1 growth)
COc1ccc(-c2[nH]ncc2CN2CCC(OCc3cccnc3)CC2)c(F)c1	TNAP inh noacc 74 (no result: sdo1 growth)
O=C(CC1S/C(=N/N=C/c2c[nH]c3ccc(OCc4ccccc4)cc23)NC1=O)Nc1ccccc1 (stereo unspecified)	none
O=C(CSc1n[nH]c(-c2ccccc2)n1)c1ccc(O)c(O)c1	TNAP inh noacc 68
O=C(CSc1n[nH]c(-c2ccccc2)n1)NCc1cccc(C(=O)O)c1	TNAP inh noacc 70 (no result: sdo1 growth)
COc1ccc(CNC(=O)c2cc(-c3cc(C)ccc3O)n[nH]2)cc1	none (no result: TNAP inh noacc, sdo1 growth, TNAP inh hiacc, TNAP act hiacc)
O=C(Cc1ccc(Cl)cc1)N/N=C/c1ccncc1	none (no result: sdo1 growth)
O=C(NCc1csc(-c2cccs2)n1)C1CCCCC1	none (no result: TNAP inh noacc, sdo1 growth, TNAP inh hiacc, TNAP act hiacc)
COC(=O)c1cc(-c2ccc(OC)cc2)n[nH]1	TNAP inh noacc 94 (no result: sdo1 growth)
N#CCSc1nc2sc3c(c2c(=O)n1C1CCCCC1)CCCC3	TNF death inh 68
CC(=O)N1N=C(c2ccco2)CC1c1cc2ccc(C)cc2nc1Cl (stereo unspecified)	none (no result: TNAP inh noacc, sdo1 growth, TNAP inh hiacc, TNAP act hiacc)
Cc1ncc(CO)c(/C=N/NC(=O)c2cc(Br)ccc2O)c1O	TNAP inh noacc 58 (no result: sdo1 growth)
COc1cc(/C=C/c2sc3ccccc3[n+]2CCCS(=O)(=O)[O-])ccc1O	TNAP inh noacc 55, TNAP inh hiacc 57 (no result: sdo1 growth)
CCc1[nH]nc2c1C(C1C=CCCC1)C(C#N)=C(N)O2 (stereo unspecified)	TNAP inh noacc 70 (no result: sdo1 growth)
Cc1nc2ccccn2c1C(=O)NN=C1C2CC3CC(C2)CC1C3	none
COc1ccc(-c2[nH]ncc2CN2CCC(OCc3ccccn3)CC2)c(F)c1	none (no result: TNAP inh noacc, sdo1 growth, TNAP inh hiacc, TNAP act hiacc)
CC(C)c1cc(C(=O)N/N=C/c2cccnc2)n[nH]1	TNAP inh noacc 63

Screens from PubChem BioAssay.
